Measurements pooled from the literature.
Compare with care: the assays were run in different laboratories.
MAP4K5: Mitogen-activated protein kinase kinase kinase kinase 5 (MAP4K5, Homo sapiens, UniProt Q9Y4K4)
Adra1b: Alpha-1B adrenergic receptor (Adra1b, Rattus norvegicus, UniProt P15823)
XDH: Xanthine dehydrogenase/oxidase (XDH, Bos taurus, UniProt P80457)
CTSL: Procathepsin L (CTSL, Homo sapiens, UniProt P07711)

Cn1cc(-c2cc(F)cc(N3CCn4c(cc5c4CCCC5)C3=O)c2CO)cc(Nc2ccc(N3CCN(C4COC4)CC3)cn2)c1=O
inhibition (MAP4K5; enzyme activity; inhibitor; 0.1 µM): 3%

CC(C)N1CCC[C@H]1CNC(=O)c1cn(C2CCCC2)c(=O)c2c1c1ccccc1n2C
inhibition (Adra1b; ligand displacement; radioligand; 10 µM): -10%

C[C@H](C(=O)N[C@H]1COc2ccccc2[C@@H]1S(C)(=O)=O)c1ccc(F)cc1
inhibition (XDH; enzyme activity; inhibitor; 10 µM): 10%

N=C(N)c1ccc2cc(OC(=O)c3ccc(N=C(N)N)cc3)ccc2c1
inhibition (CTSL; enzyme activity; inhibitor; 10 µM): 57%

Cn1cc(-c2cccc(N3CCc4c(sc5c4CC(C)(C)C5)C3=O)c2CO)cc(Nc2ccncn2)c1=O
inhibition (Platelet-derived growth factor receptor alpha (PDGFRA, Homo sapiens, UniProt P16234); enzyme activity; inhibitor; 1 µM): 5%

CC(C)Cn1cnc2c(N)nc3ccccc3c21
inhibition (Adra1b; ligand displacement; radioligand; 10 µM): 40%

CC(C)C[C@H](NC(=O)[C@H]1O[C@@H]1C(=O)O)C(=O)NCCCCN=C(N)N
inhibition (CTSL; enzyme activity; inhibitor; 50 nM): 84%

NC(=O)Cc1ccccc1
inhibition (XDH; enzyme activity; inhibitor; absorbance; 200 µg/mL): 17.1%

O=C(Oc1cncc(Cl)c1)c1cc2cc(Cl)ccc2[nH]1
inhibition (CTSL; enzyme activity; inhibitor; 10 µM): 3%

COc1cc(Nc2ncc(F)c(Nc3ccc4c(n3)NC(=O)C(C)(C)O4)n2)cc(OC)c1OC
inhibition (MAP4K5; binding; competition with immobilised ligand; 10 µM): 16%

CC[C@H](NC(=O)OCc1ccccc1)C(=O)N[C@H](C(=O)N[C@@H](CC(C)C)C(=O)N(C)N(C#N)CCC(N)=O)C(C)(C)C
inhibition (CTSL; enzyme activity; inhibitor; 50 µM): 100%

CCOC(=O)c1ccc(OC(=O)CCCCCNC(=N)N)cc1
inhibition (CTSL; enzyme activity; inhibitor; 10 µM): 0%

C#Cc1n[nH]c2c(-c3cn([C@@H](C)c4ccccn4)c(=O)[nH]c3=O)cc(F)cc12
inhibition (Phosphatidylinositol 4-kinase beta (PI4KB, Homo sapiens, UniProt Q9UBF8); enzyme activity; inhibitor; 0.1 µM): 9.3%
